ChEMBL document CHEMBL5724801, “EUbOPEN Chemogenomics Library - Multiplex” (2024)
“And” between values parts separate entries of the source, which are not always exact repeats. Equal values may be shown once.

System: Fibroblast
Test: Multiplex assay against human fibroblast
Type: toxicity, cell-based
How it was run: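 Compound was added to live cells that had been stained at seeding with Hoechst33342, BioTracker Green Microtubule Cytoskeleton Dye, MitoTracker Red and Annexin V Alexa Fluor 680, and imaging followed on a CQ1 microscope at 37°C and 5% CO2. CellPathfinder machine-learning gating divided cells into Hoechst high-intensity objects or normal cells, normal cells into healthy, pyknosed or fragmented nuclei, and pyknosed cells into mitotic or apoptotic. Tubulin, mitochondrial-mass and membrane-permeability phenotypes are per cents of healthy-nucleus cells.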

[1] = 12 h, 1 µM, compound concentration 1 uM
[2] = 12 h, 10 µM, compound concentration 10 uM
[3] = 24 h, 1 µM, compound concentration 1 uM
[4] = 24 h, 10 µM, compound concentration 10 uM
[5] = 48 h, 1 µM, compound concentration 1 uM
[6] = 48 h, 10 µM, compound concentration 10 uM

With `COc1cccc2c1c(NS(=O)(=O)c1ccc(Cl)s1)nn2Cc1cccc(CNC(=O)C(C)(C)O)c1` the “Population Apoptotic (%)” value [1] was 43% and 33%, the “Population Fragmented Nuclei (%)” value [1] was 16% and 26% and the “Population Healthy Nuclei (%)” value [1] was 66% and 54%. For the same compound, the “Population Hoechst High Intensity Objects (%)” value [1] was 0%, the “Population Membrane Permeable-Phenotype (%)” value [1] was 1% and 4% and the “Population Mitochondria Different-Phenotype (%)” value [1] was 2% and 1%. For the same compound, the “Population Mitotic Cells (%)” value [1] was 56% and 66%, the “Population Normal (%)” value [1] was 99% and 100% and the “Population Pyknosed Nuclei (%)” value [1] was 17% and 18%. For the same compound, the “Population Tubulin-Different-Phenotype (%)” value [1] was 27% and 18%, the “Total Cell Count” value [1] was 134 and 112 and the “Population Apoptotic (%)” value [2] was 42% and 41%. The “Population Fragmented Nuclei (%)” value [2] was 13% and 24%, the “Population Healthy Nuclei (%)” value [2] was 72% and 55% and the “Population Hoechst High Intensity Objects (%)” value [2] was 2% and 7%. For the same compound, the “Population Membrane Permeable-Phenotype (%)” value [2] was 1% and 7%, the “Population Mitochondria Different-Phenotype (%)” value [2] was 11% and 4% and the “Population Mitotic Cells (%)” value [2] was 57% and 58%. The “Population Normal (%)” value [2] was 97% and 92%, the “Population Pyknosed Nuclei (%)” value [2] was 13% and 19% and the “Population Tubulin-Different-Phenotype (%)” value [2] was 37% and 55%. For the same compound, the “Total Cell Count” value [2] was 211 and 174, the “Population Apoptotic (%)” value [3] was 55% and 50% and the “Population Fragmented Nuclei (%)” value [3] was 19% and 28%. The “Population Healthy Nuclei (%)” value [3] was 68% and 49%, the “Population Hoechst High Intensity Objects (%)” value [3] was 2% and 1% and the “Population Membrane Permeable-Phenotype (%)” value [3] was 2% and 7%. For the same compound, the “Population Mitochondria Different-Phenotype (%)” value [3] was 3% and 5%, the “Population Mitotic Cells (%)” value [3] was 44% and 50% and the “Population Normal (%)” value [3] was 97% and 98%. The “Population Pyknosed Nuclei (%)” value [3] was 12% and 22%, the “Population Tubulin-Different-Phenotype (%)” value [3] was 28% and 35% and the “Total Cell Count” value [3] was 144 and 110. The “Population Apoptotic (%)” value [4] was 48% and 50%, the “Population Fragmented Nuclei (%)” value [4] was 11% and 22% and the “Population Healthy Nuclei (%)” value [4] was 74% and 55%. For the same compound, the “Population Hoechst High Intensity Objects (%)” value [4] was 2% and 8%, the “Population Membrane Permeable-Phenotype (%)” value [4] was 1% and 6% and the “Population Mitochondria Different-Phenotype (%)” value [4] was 7% and 2%. The “Population Mitotic Cells (%)” value [4] was 52% and 50%, the “Population Normal (%)” value [4] was 97% and 92% and the “Population Pyknosed Nuclei (%)” value [4] was 13% and 22%. For the same compound, the “Population Tubulin-Different-Phenotype (%)” value [4] was 30% and 48%, the “Total Cell Count” value [4] was 190 and 175 and the “Population Apoptotic (%)” value [5] was 62% and 75%. The “Population Fragmented Nuclei (%)” value [5] was 21% and 26%, the “Population Healthy Nuclei (%)” value [5] was 66% and 60% and the “Population Hoechst High Intensity Objects (%)” value [5] was 5% and 2%. The “Population Membrane Permeable-Phenotype (%)” value [5] was 1% and 8%, the “Population Mitochondria Different-Phenotype (%)” value [5] was 5% and 3% and the “Population Mitotic Cells (%)” value [5] was 37% and 25%. For the same compound, the “Population Normal (%)” value [5] was 94% and 97%, the “Population Pyknosed Nuclei (%)” value [5] was 12% and the “Population Tubulin-Different-Phenotype (%)” value [5] was 30% and 55%. The “Total Cell Count” value [5] was 135 and 99, the “Population Apoptotic (%)” value [6] was 63% and 51% and the “Population Fragmented Nuclei (%)” value [6] was 13% and 33%. The “Population Healthy Nuclei (%)” value [6] was 73% and 49%, the “Population Hoechst High Intensity Objects (%)” value [6] was 5% and 6% and the “Population Membrane Permeable-Phenotype (%)” value [6] was 3%. For the same compound, the “Population Mitochondria Different-Phenotype (%)” value [6] was 10% and 4%, the “Population Mitotic Cells (%)” value [6] was 36% and 48% and the “Population Normal (%)” value [6] was 94% and 93%. For the same compound, the “Population Pyknosed Nuclei (%)” value [6] was 12% and 17%, the “Population Tubulin-Different-Phenotype (%)” value [6] was 40% and 43% and the “Total Cell Count” value [6] was 187.

In the case of `Cc1sc2c(c1C)C(c1ccc(Cl)cc1)=N[C@@H](CC(=O)NCCCCCCCCNC(=O)COc1cccc3c1C(=O)N(C1CCC(=O)NC1=O)C3=O)c1nnc(C)n1-2` (stereo partly drawn), the “Population Apoptotic (%)” value [1] is reported as 57% and 42%, the “Population Healthy Nuclei (%)” value [1] is reported as 72% and 34% and the “Population Hoechst High Intensity Objects (%)” value [1] is reported as 3% and 6%. For the same compound, the “Population Mitotic Cells (%)” value [1] was 42% and 57%, the “Population Normal (%)” value [1] was 96% and 93% and the “Population Pyknosed Nuclei (%)” value [1] was 16% and 31%. For the same compound, the “Population Tubulin-Different-Phenotype (%)” value [1] was 25% and 66%, the “Total Cell Count” value [1] was 118 and 94 and the “Population Apoptotic (%)” value [2] was 54% and 44%. The “Population Fragmented Nuclei (%)” value [2] was 13% and 27%, the “Population Healthy Nuclei (%)” value [2] was 56% and 27% and the “Population Hoechst High Intensity Objects (%)” value [2] was 11% and 17%. The “Population Membrane Permeable-Phenotype (%)” value [2] was 1% and 7%, the “Population Mitochondria Different-Phenotype (%)” value [2] was 19% and 26% and the “Population Mitotic Cells (%)” value [2] was 45% and 55%. For the same compound, the “Population Normal (%)” value [2] was 88% and 82%, the “Population Pyknosed Nuclei (%)” value [2] was 30% and 45% and the “Population Tubulin-Different-Phenotype (%)” value [2] was 50% and 69%. For the same compound, the “Total Cell Count” value [2] was 171 and 115, the “Population Apoptotic (%)” value [3] was 56% and 65% and the “Population Fragmented Nuclei (%)” value [3] was 20% and 41%. The “Population Healthy Nuclei (%)” value [3] was 53% and 32%, the “Population Hoechst High Intensity Objects (%)” value [3] was 10% and 3% and the “Population Mitotic Cells (%)” value [3] was 44% and 35%. For the same compound, the “Population Normal (%)” value [3] was 89% and 96%, the “Population Pyknosed Nuclei (%)” value [3] was 26% and 25% and the “Population Tubulin-Different-Phenotype (%)” value [3] was 25% and 72%. For the same compound, the “Total Cell Count” value [3] was 107 and 80, the “Population Apoptotic (%)” value [4] was 67% and 44% and the “Population Fragmented Nuclei (%)” value [4] was 20% and 25%. For the same compound, the “Population Healthy Nuclei (%)” value [4] was 38% and 32%, the “Population Hoechst High Intensity Objects (%)” value [4] was 13% and 12% and the “Population Mitochondria Different-Phenotype (%)” value [4] was 9% and 20%. For the same compound, the “Population Mitotic Cells (%)” value [4] was 32% and 55%, the “Population Normal (%)” value [4] was 86% and 87% and the “Population Pyknosed Nuclei (%)” value [4] was 41% and 42%. The “Population Tubulin-Different-Phenotype (%)” value [4] was 47% and 68%, the “Total Cell Count” value [4] was 154 and 103 and the “Population Apoptotic (%)” value [5] was 88% and 93%. The “Population Fragmented Nuclei (%)” value [5] was 41% and 42%, the “Population Healthy Nuclei (%)” value [5] was 24% and 37% and the “Population Mitochondria Different-Phenotype (%)” value [5] was 0% and 20%. For the same compound, the “Population Mitotic Cells (%)” value [5] was 12% and 6%, the “Population Normal (%)” value [5] was 72% and 91% and the “Population Pyknosed Nuclei (%)” value [5] was 33% and 20%. The “Population Tubulin-Different-Phenotype (%)” value [5] was 33% and 82%, the “Total Cell Count” value [5] was 102 and 85 and the “Population Apoptotic (%)” value [6] was 86% and 57%. For the same compound, the “Population Fragmented Nuclei (%)” value [6] was 40% and 38%, the “Population Healthy Nuclei (%)” value [6] was 20% and 38% and the “Population Hoechst High Intensity Objects (%)” value [6] was 38% and 15%. For the same compound, the “Population Membrane Permeable-Phenotype (%)” value [6] was 5% and 14%, the “Population Mitochondria Different-Phenotype (%)” value [6] was 10% and 14% and the “Population Normal (%)” value [6] was 61% and 84%. The “Population Pyknosed Nuclei (%)” value [6] was 38% and 23%, the “Population Tubulin-Different-Phenotype (%)” value [6] was 55% and 80% and the “Total Cell Count” value [6] was 156 and 108.

With `O=C(Nc1cc(-c2ccccc2)nn1-c1ccccc1F)c1ccc([N+](=O)[O-])cc1` the “Population Apoptotic (%)” value [1] was 28% and 32%, the “Population Fragmented Nuclei (%)” value [1] was 17% and 19% and the “Population Healthy Nuclei (%)” value [1] was 71% and 55%. The “Population Hoechst High Intensity Objects (%)” value [1] was 2% and 8%, the “Population Membrane Permeable-Phenotype (%)” value [1] was 1% and 4% and the “Population Mitochondria Different-Phenotype (%)” value [1] was 1% and 9%. The “Population Mitotic Cells (%)” value [1] was 71% and 67%, the “Population Normal (%)” value [1] was 97% and 91% and the “Population Pyknosed Nuclei (%)” value [1] was 10% and 25%. The “Population Tubulin-Different-Phenotype (%)” value [1] was 22% and 53%, the “Total Cell Count” value [1] was 138 and 160 and the “Population Apoptotic (%)” value [2] was 28% and 45%. For the same compound, the “Population Fragmented Nuclei (%)” value [2] was 10% and 25%, the “Population Healthy Nuclei (%)” value [2] was 66% and 47% and the “Population Hoechst High Intensity Objects (%)” value [2] was 2% and 6%. The “Population Membrane Permeable-Phenotype (%)” value [2] was 1% and 6%, the “Population Mitochondria Different-Phenotype (%)” value [2] was 4% and 3% and the “Population Mitotic Cells (%)” value [2] was 71% and 54%. For the same compound, the “Population Normal (%)” value [2] was 97% and 93%, the “Population Pyknosed Nuclei (%)” value [2] was 22% and 26% and the “Population Tubulin-Different-Phenotype (%)” value [2] was 48% and 77%. The “Total Cell Count” value [2] was 170 and 149, the “Population Apoptotic (%)” value [3] was 53% and 50% and the “Population Fragmented Nuclei (%)” value [3] was 16% and 25%. For the same compound, the “Population Healthy Nuclei (%)” value [3] was 74% and 53%, the “Population Hoechst High Intensity Objects (%)” value [3] was 2% and 7% and the “Population Membrane Permeable-Phenotype (%)” value [3] was 0% and 6%. The “Population Mitochondria Different-Phenotype (%)” value [3] was 0% and 2%, the “Population Mitotic Cells (%)” value [3] was 46% and 50% and the “Population Normal (%)” value [3] was 97% and 92%. For the same compound, the “Population Pyknosed Nuclei (%)” value [3] was 9% and 20%, the “Population Tubulin-Different-Phenotype (%)” value [3] was 18% and 52% and the “Total Cell Count” value [3] was 135 and 156. For the same compound, the “Population Apoptotic (%)” value [4] was 26% and 28%, the “Population Healthy Nuclei (%)” value [4] was 76% and 53% and the “Population Hoechst High Intensity Objects (%)” value [4] was 4% and 6%. For the same compound, the “Population Membrane Permeable-Phenotype (%)” value [4] was 1% and 9%, the “Population Mitochondria Different-Phenotype (%)” value [4] was 7% and 1% and the “Population Mitotic Cells (%)” value [4] was 73% and 72%. The “Population Normal (%)” value [4] was 95% and 93%, the “Population Pyknosed Nuclei (%)” value [4] was 16% and 18% and the “Population Tubulin-Different-Phenotype (%)” value [4] was 49% and 69%. For the same compound, the “Total Cell Count” value [4] was 163 and 147, the “Population Apoptotic (%)” value [5] was 54% and 55% and the “Population Fragmented Nuclei (%)” value [5] was 23% and 30%. For the same compound, the “Population Healthy Nuclei (%)” value [5] was 67% and 53%, the “Population Hoechst High Intensity Objects (%)” value [5] was 7% and the “Population Membrane Permeable-Phenotype (%)” value [5] was 1% and 5%. The “Population Mitochondria Different-Phenotype (%)” value [5] was 0% and 4%, the “Population Mitotic Cells (%)” value [5] was 45% and 44% and the “Population Normal (%)” value [5] was 92%. The “Population Pyknosed Nuclei (%)” value [5] was 8% and 15%, the “Population Tubulin-Different-Phenotype (%)” value [5] was 18% and 54% and the “Total Cell Count” value [5] was 145 and 183. For the same compound, the “Population Apoptotic (%)” value [6] was 66% and 52%, the “Population Fragmented Nuclei (%)” value [6] was 16% and 31% and the “Population Healthy Nuclei (%)” value [6] was 70% and 54%. For the same compound, the “Population Hoechst High Intensity Objects (%)” value [6] was 7% and 5%, the “Population Membrane Permeable-Phenotype (%)” value [6] was 3% and 6% and the “Population Mitochondria Different-Phenotype (%)” value [6] was 3%. For the same compound, the “Population Mitotic Cells (%)” value [6] was 33% and 47%, the “Population Normal (%)” value [6] was 92% and 94% and the “Population Pyknosed Nuclei (%)” value [6] was 12% and 14%. The “Population Tubulin-Different-Phenotype (%)” value [6] was 55% and 66% and the “Total Cell Count” value [6] was 160 and 153.
